Data: ChEMBL document CHEMBL5029154, “Design, Synthesis, and Biological Evaluation of Organic Nitrite (NO2-) Donors as Potential Anticerebral Ischemia Agents” (J Med Chem, 2021)
The source made the active and inactive calls. No cut-off for these calls is given here.

Key:
[1] = Drug metabolism assessed as nitric oxide release in presence of bovine plasma at 200 uM measured after 1 hr by Griess reagent based assay; type: ADME, cell-free, Bos taurus; conditions: cattle
Cortical neurone [2] = test: Neuroprotective activity against in OGD/R-induced Sprague-Dawley rat cortical neuron injury assessed as cell viability pretreated at 1.8 uM for 24 hrs followed by subjected to OGD for 2 hrs measured after 24 hrs under normoxic condition; type: functional, tissue-based
Method in brief: (§1)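 Cortical neurons were isolated from SD rat cortex by enzymatic digestion, plated on poly-lysine in 10% FBS DMEM, and pretreated 24 h at 1.8 μM in basal medium with 2% B27. OGD was run in glucose/FBS-free DMEM under 1% O₂, followed by 24 h reoxygenation in 10% FBS DMEM. Viability was read by MTT; apoptosis was also assessed. Three independent experiments.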

[3] = Neuroprotective activity against in OGD/R-induced rat cortical neuron apoptosis assessed as early apoptotic cells pretreated at 1.8 uM for 24 hrs followed by subjected to OGD for 2 hrs measured after 24 hrs under normoxic condition by PI/FITC-H staining based flow cytometry (reference value: 58.46%); type: functional, Cortical neurone
[4] = Neuroprotective activity against in OGD/R-induced rat cortical neuron apoptosis assessed as necrotic cells pretreated at 1.8 uM for 24 hrs followed by subjected to OGD for 2 hrs measured after 24 hrs under normoxic condition by PI/FITC-H staining based flow cytometry (reference value: 3.68%); type: functional, Cortical neurone
[5] = Neuroprotective activity against in OGD/R-induced rat primary cortical neuron apoptosis assessed as viable cells pretreated at 1.8 uM for 24 hrs followed by subjected to OGD for 2 hrs measured after 24 hrs under normoxic condition by PI/FITC-H staining based flow cytometry (reference value: 31.55%); type: functional; conditions: Cortical neurone, read-out: Activity; method in brief: as §1
Cortical neurone [6] = test: Neuroprotective activity against in OGD/R-induced rat cortical neuron cytotoxicity assessed as decrease in cell viability pretreated at 1.8 uM for 24 hrs followed by subjected to OGD for 2 hrs measured after 24 hrs under normoxic condition by MTT assay; type: functional, tissue-based
Method in brief: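 Primary rat cortical neurons from enzymatically digested cortex, plated on poly-lysine in DMEM/10% FBS for 4 h. Pretreated 24 h in neuron basal medium with 2% B27, then glucose/FBS-free DMEM at 1% O2. Returned to 10% FBS DMEM under normoxia for 24 h. Viability by MTT; three independent experiments, mean SD.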

[7] = Neuroprotective activity against in OGD/R-induced rat cortical neuron apoptosis assessed as late apoptotic cells pretreated at 1.8 uM for 24 hrs followed by subjected to OGD for 2 hrs measured after 24 hrs under normoxic condition by PI/FITC-H staining based flow cytometry (reference value: 6.31%); type: functional, Cortical neurone
Cortical neurone [8] = test: Induction of Nrf2 protein level in OGD/R-induced rat primary cortical neuron pretreated at 1.8 uM for 24 hrs followed by subjected to OGD for 2 hrs measured after 24 hrs under normoxic condition by Western blot analysis; type: functional, tissue-based
Method in brief: (§2)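 Primary rat cortical neurons were pretreated with 1.8 μM compound for 24 h, given 2 h OGD, then 24 h normoxic culture. Nrf2, HO-1 and NQO1 mRNA were measured by RT-qPCR. Cytoplasmic and nuclear protein (30 μg/lane) were blotted for Nrf2, with lamin A and β-actin as references, and quantified by densitometry as the nuclear:cytoplasmic ratio. Three independent experiments, mean ± SD.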

Cortical neurone [9] = test: Effect on Nrf2 mRNA transcript level in OGD/R-induced rat primary cortical neuron pretreated at 1.8 uM for 24 hrs followed by subjected to OGD for 2 hrs measured after 24 hrs under normoxic condition by RT-qPCR analysis; type: functional, tissue-based; method in brief: as §2
Cortical neurone [10] = test: Induction of NQO1 mRNA transcript level in OGD/R-induced rat primary cortical neuron pretreated at 1.8 uM for 24 hrs followed by subjected to OGD for 2 hrs measured after 24 hrs under normoxic condition by RT-qPCR analysis; type: functional, tissue-based; method in brief: as §2
Cortical neurone [11] = test: Induction of HO-1 mRNA transcript level in OGD/R-induced rat primary cortical neuron pretreated at 1.8 uM for 24 hrs followed by subjected to OGD for 2 hrs measured after 24 hrs under normoxic condition by RT-qPCR analysis; type: functional, tissue-based; method in brief: as §2
HUVEC = test: Angiogenesis activity in HUVEC cells assessed as increase in tube formation at 1.8 uM measured after 8 hrs by inverted microscopy; type: functional, cell-based; conditions: Homo sapiens
Method in brief: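 Early-passage HUVECs (passages 2–6), grown in DMEM with 10% FBS, glutamine, pyruvate and antibiotics, were seeded at 8 × 10⁴ cells/well on Matrigel. They were exposed to vehicle or compound for 8 h at 37 °C, 5% CO₂. Tubes were counted under an inverted microscope.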

SMILES: O=C1CCCC=C1C[N+](=O)[O-]
- Drug metabolism [1]: Metabolite_Detected

SMILES: COC(=O)/C(=C/c1ccccc1)C[N+](=O)[O-]
- Drug metabolism [1]: Metabolite_Detected
- Activity (Cortical neurone [2]): Active

SMILES: O=N[O-].[Na+] [SODIUM NITRITE]
- Activity [3]: 50.12%
- Activity [4]: 0.51%
- viability at 1.8 µM [5]: 46.9%
- Activity (Cortical neurone [6]): inactive
- Activity [7]: 2.47%
- Activity (Cortical neurone [8]): inactive
- Activity (Cortical neurone [9]): inactive

SMILES: CC(C)(C)c1cc(O)ccc1O [E319]
- Activity [3]: 13.91%
- Activity [4]: 0.84%
- viability at 1.8 µM [5]: 84%
- Activity (Cortical neurone [10]): Active
- Activity (Cortical neurone [11]): Active
- Activity [7]: 1.4%
- Activity (Cortical neurone [8]): Active
- Activity (Cortical neurone [9]): inactive

SMILES: O=[N+]([O-])C/C(=C\c1ccccc1)[N+](=O)[O-]
- Drug metabolism [1]: Metabolite_Detected
- Activity (Cortical neurone [2]): Active

SMILES: N#C/C(=C\c1ccccc1)C[N+](=O)[O-]
- Drug metabolism [1]: Metabolite_Detected
- Activity (Cortical neurone [2]): Active

SMILES: C/C(=C\c1ccccc1)C(=O)c1ccccc1
- Activity (HUVEC): inactive
- Activity (Cortical neurone [8]): Active
